Here are results for 25 compounds from ChEMBL document CHEMBL1143323, “Oxidosqualene cyclase from Saccharomyces cerevisiae, Trypanosoma cruzi, Pneumocystis carinii and Arabidopsis thaliana expressed in yeast: a model for the development of novel antiparasitic agents” (Bioorg Med Chem Lett, 2009).

Test [1] is described as follows: Inhibition of Trypanosoma cruzi OSC expressed in Saccharomyces cerevisiae SMY8. Summed up:
(§1)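 Cell-free homogenates of recombinant OSC-defective S. cerevisiae SMY8 strains, each expressing one OSC: lanosterol cyclase from S. cerevisiae, T. cruzi or P. carinii, or cycloartenol cyclase from A. thaliana. Cyclase activity was measured in homogenates with inhibitor present and IC50 derived. Values are means of two separate experiments, each with duplicate incubations; maximum deviation from the mean under 10%.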

The next test addresses Cycloartenol synthase (Arabidopsis thaliana, UniProt P38605). Nature of the test: Inhibition of Arabidopsis thaliana cycloartenol synthase expressed in Saccharomyces cerevisiae SMY8. Summed up:
as §1

Another test has as its target T1, Lanosterol synthase ERG7 (Saccharomyces cerevisiae S288c, UniProt P38604).
T1 sequence (P38604 whole entry): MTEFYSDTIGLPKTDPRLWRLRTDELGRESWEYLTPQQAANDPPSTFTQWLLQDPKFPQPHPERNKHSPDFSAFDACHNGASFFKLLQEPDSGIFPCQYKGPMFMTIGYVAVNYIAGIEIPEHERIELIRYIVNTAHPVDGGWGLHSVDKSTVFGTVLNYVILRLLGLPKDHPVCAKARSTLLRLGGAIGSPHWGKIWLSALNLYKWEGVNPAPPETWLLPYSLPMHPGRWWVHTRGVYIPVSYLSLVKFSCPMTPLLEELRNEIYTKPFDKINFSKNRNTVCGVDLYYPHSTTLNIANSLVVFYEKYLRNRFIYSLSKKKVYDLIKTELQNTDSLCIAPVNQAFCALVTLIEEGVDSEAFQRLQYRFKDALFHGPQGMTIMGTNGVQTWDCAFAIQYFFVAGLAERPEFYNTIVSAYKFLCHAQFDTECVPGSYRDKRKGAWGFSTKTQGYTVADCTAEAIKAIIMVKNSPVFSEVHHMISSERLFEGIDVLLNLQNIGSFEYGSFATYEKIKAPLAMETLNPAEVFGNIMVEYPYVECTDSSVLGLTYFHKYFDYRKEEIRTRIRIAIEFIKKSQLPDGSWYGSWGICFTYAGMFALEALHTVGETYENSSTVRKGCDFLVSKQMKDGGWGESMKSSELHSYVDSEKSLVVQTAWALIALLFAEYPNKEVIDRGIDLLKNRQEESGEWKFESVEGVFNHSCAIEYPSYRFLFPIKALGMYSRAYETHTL
Nature of the test: Inhibition of yeast OSC expressed in Saccharomyces cerevisiae SMY8. In outline:
as §1

Test [2] in a line: Inhibition of Pneumocystis carinii OSC expressed in Saccharomyces cerevisiae SMY8. Summed up: as §1
For the next test, the target named is T2, Lanosterol synthase (Homo sapiens, UniProt P48449).
T2 sequence (P48449 whole entry): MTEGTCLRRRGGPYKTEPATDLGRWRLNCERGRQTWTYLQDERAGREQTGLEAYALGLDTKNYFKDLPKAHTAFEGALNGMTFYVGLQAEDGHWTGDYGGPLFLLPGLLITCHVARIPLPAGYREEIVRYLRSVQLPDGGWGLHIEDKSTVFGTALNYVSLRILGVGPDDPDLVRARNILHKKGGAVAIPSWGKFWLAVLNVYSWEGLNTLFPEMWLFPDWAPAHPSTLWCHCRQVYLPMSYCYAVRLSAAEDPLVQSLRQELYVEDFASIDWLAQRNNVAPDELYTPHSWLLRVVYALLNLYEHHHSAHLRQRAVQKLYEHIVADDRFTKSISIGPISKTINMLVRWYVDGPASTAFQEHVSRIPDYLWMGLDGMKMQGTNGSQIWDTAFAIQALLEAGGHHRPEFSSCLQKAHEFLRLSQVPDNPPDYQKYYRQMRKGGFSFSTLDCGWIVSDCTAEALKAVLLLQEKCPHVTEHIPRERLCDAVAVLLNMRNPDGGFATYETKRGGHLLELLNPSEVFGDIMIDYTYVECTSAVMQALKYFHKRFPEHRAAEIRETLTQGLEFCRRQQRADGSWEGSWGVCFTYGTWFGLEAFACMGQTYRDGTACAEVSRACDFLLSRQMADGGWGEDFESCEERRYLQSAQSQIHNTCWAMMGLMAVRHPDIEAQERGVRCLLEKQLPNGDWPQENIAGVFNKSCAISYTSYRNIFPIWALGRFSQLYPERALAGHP
Nature of the test: Inhibition of human OSC expressed in Saccharomyces cerevisiae SMY8.

Test [3] is described as follows: Selectivity ratio of IC50 for human OSC to IC50 for Pneumocystis carinii OSC.

Sequence of Cycloartenol synthase (P38605 whole entry): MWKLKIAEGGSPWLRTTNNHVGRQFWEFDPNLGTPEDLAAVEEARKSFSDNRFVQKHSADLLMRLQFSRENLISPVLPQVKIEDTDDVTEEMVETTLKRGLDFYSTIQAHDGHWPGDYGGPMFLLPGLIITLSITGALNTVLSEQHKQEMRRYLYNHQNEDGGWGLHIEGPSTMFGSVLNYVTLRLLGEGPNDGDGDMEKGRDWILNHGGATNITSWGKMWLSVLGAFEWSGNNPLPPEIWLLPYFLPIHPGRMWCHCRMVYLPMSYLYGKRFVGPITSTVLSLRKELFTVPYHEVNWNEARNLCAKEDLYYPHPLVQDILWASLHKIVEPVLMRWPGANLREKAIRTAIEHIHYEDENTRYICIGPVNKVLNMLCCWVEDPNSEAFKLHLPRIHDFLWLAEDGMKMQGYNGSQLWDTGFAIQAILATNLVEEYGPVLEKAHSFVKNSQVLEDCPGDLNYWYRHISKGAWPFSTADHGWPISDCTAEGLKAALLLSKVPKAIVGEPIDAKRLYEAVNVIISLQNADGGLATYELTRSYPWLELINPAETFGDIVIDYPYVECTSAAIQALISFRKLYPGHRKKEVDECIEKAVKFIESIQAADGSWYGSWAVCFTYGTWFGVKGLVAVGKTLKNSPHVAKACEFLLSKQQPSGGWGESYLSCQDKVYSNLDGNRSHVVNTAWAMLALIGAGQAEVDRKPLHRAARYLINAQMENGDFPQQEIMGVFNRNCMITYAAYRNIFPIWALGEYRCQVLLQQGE

Regarding `C=CCN(C)CCCCCCOc1ccc2c(-c3ccc(Br)cc3)nsc2c1`, the 50% inhibitory concentration (IC50) in test [1] turned out to be 340 nM; on Cycloartenol synthase it was 950 nM; against Lanosterol synthase ERG7, 70 nM; in test [2], 230 nM; against Lanosterol synthase it was 160 nM.

As for `C=CCN(C)CCCCCCOc1ccc2c(-c3ccc(Br)cc3)nn(C)c2c1`, the IC50 is 3000 nM in test [1]; 2600 nM at Cycloartenol synthase; 290 nM at Lanosterol synthase ERG7; > 5000 nM in test [2]; 2300 nM on Lanosterol synthase.

`Brc1ccc(-c2nsc3cc(OCCCCN4CCOCC4)ccc23)cc1`: the 50% inhibitory concentration (IC50) in test [1] worked out at 1100 nM; at Cycloartenol synthase, 480 nM; at Lanosterol synthase ERG7, 600 nM; in test [2], 70 nM; against Lanosterol synthase, 120 nM.

As for `C=CCN(C)C/C=C/COc1ccc2c(-c3ccc(Br)cc3)coc2c1`, the half-inhibitory concentration (IC50) stood at 3000 nM at Cycloartenol synthase, 210 nM at Lanosterol synthase ERG7, 1200 nM in test [2] and 90000 nM at Lanosterol synthase.

Turning to `CCN(CC)C(C)(C)CCCC[C@H]1CC[C@H](N(C)S(=O)(=O)c2ccc(C(F)(F)F)cc2)CC1`, the IC50 in test [1] was > 100000 nM; against Cycloartenol synthase it was 4100 nM; against Lanosterol synthase ERG7, 7000 nM; in test [2], 1000 nM; against Lanosterol synthase, 4930 nM.

Take `Brc1ccc(-c2nsc3cc(CCCCCN4CCOCC4)ccc23)cc1`: the IC50 in test [1] came to 1100 nM; against Cycloartenol synthase it was 650 nM; against Lanosterol synthase ERG7 it was 400 nM; in test [2], 50 nM; on Lanosterol synthase it was 100 nM.

Turning to `CCN(CCO)CCCC#Cc1ccc2c(-c3ccc(Br)cc3)nsc2c1`, the concentration for half-maximal inhibition (IC50) in test [1] is > 10000 nM; at Cycloartenol synthase, 1700 nM; against Lanosterol synthase ERG7, 5000 nM; in test [2], 2250 nM; at Lanosterol synthase, 230 nM.

As for `C=CCN(C)Cc1ccc(-c2ccc(C(=O)c3ccc(Br)cc3)cc2)cc1`, the half-inhibitory concentration (IC50) turned out to be 600 nM in test [1]; 250 nM at Cycloartenol synthase; 320 nM against Lanosterol synthase ERG7; 50 nM in test [2]; 250 nM at Lanosterol synthase. The Ratio IC50 in test [3] worked out at 5.

With `CCN(CC)CCCCC[C@H]1CC[C@H](N(C)S(=O)(=O)c2ccc(C(F)(F)F)cc2)CC1`, the 50% inhibitory concentration (IC50) in test [1] came out at 2400 nM; against Cycloartenol synthase, 1000 nM; against Lanosterol synthase ERG7, 3600 nM; in test [2] it was 600 nM; on Lanosterol synthase, 2440 nM.

Regarding `CCN(CCO)CCCCOc1ccc2c(-c3ccc(Br)cc3)nsc2c1`, the IC50 is 6500 nM in test [1]; 2300 nM against Cycloartenol synthase; 700 nM on Lanosterol synthase ERG7; 50 nM in test [2]; 520 nM on Lanosterol synthase. The Ratio IC50 in test [3] worked out at 10.

Turning to `C=CCN(C)CCCCCCOc1ccc(C(=O)c2ccc(Br)cc2)c(F)c1`, the IC50 in test [1] came out at 900 nM; against Cycloartenol synthase it was 1750 nM; against Lanosterol synthase ERG7 it was 210 nM; in test [2], 340 nM.

Take `CCN(CC#Cc1ccc2c(-c3ccc(Br)cc3)nsc2c1)CCO`: the IC50 in test [1] stood at 2300 nM; on Cycloartenol synthase, 550 nM; at Lanosterol synthase ERG7 it was 300 nM; in test [2], 800 nM; on Lanosterol synthase it was 4600 nM.

Regarding `C=CCN(C)CCCCCCOc1ccc(-c2nsc3cc(Br)ccc23)cc1`, the IC50 in test [1] is > 5000 nM; at Cycloartenol synthase it was 10000 nM; at Lanosterol synthase ERG7 it was 280 nM; in test [2] it was 550 nM; against Lanosterol synthase, 20300 nM. For the same compound, in test [3], the Ratio IC50 was determined as 40.

Take `CCN(CC)C1(CCCC[C@H]2CC[C@H](N(C)S(=O)(=O)c3ccc(C(F)(F)F)cc3)CC2)CC1`: the IC50 in test [1] was determined as 400 nM; at Cycloartenol synthase, 320 nM; at Lanosterol synthase ERG7 it was 500 nM; in test [2], 1300 nM; on Lanosterol synthase, 440 nM.

On to `CCN(CC)C(=O)CCCC[C@H]1CC[C@H](N(C)S(=O)(=O)c2ccc(C(F)(F)F)cc2)CC1`, for which the half-inhibitory concentration (IC50) was > 100000 nM in test [1]; 2000 nM against Cycloartenol synthase; > 100000 nM on Lanosterol synthase ERG7; > 100000 nM in test [2]; > 10000 nM on Lanosterol synthase.

As for `CCN(CCO)CCCCC[C@H]1CC[C@H](N(C)S(=O)(=O)c2ccc(C(F)(F)F)cc2)CC1`, the IC50 in test [1] was 1600 nM; on Cycloartenol synthase, 3000 nM; on Lanosterol synthase ERG7, 270 nM; against Lanosterol synthase, 450 nM.

In the case of `CCN(CCO)CCCCC[C@H]1CC[C@H](N(C)C(=O)Oc2ccc(Cl)cc2)CC1`, the IC50 in test [1] was 2000 nM; on Cycloartenol synthase it was 700 nM; on Lanosterol synthase ERG7, 100 nM; in test [2], 2500 nM; on Lanosterol synthase it was 4120 nM.

For `C=CCN(C)CCCCC[C@H]1CC[C@H](N(C)C(=O)Oc2ccc(C(F)(F)F)cc2)CC1`, the 50% inhibitory concentration (IC50) in test [1] was 70 nM; against Cycloartenol synthase it was 1000 nM; on Lanosterol synthase ERG7, 50 nM; in test [2], 340 nM; against Lanosterol synthase, 140 nM.

In the case of `CCN(CCO)C(C)(C)C#Cc1ccc2c(-c3ccc(Br)cc3)nsc2c1`, the half-maximal inhibitory concentration (IC50) in test [1] is 4200 nM; on Cycloartenol synthase, 1250 nM; at Lanosterol synthase ERG7 it was 2200 nM; in test [2], 1000 nM; against Lanosterol synthase it was 11500 nM.

For the compound `C=CCN(C)CCCCOc1ccc2c(-c3ccc(Br)cc3)nsc2c1`, the IC50 was 250 nM in test [1]; 70 nM against Cycloartenol synthase; 700 nM at Lanosterol synthase ERG7; 200 nM in test [2]; 260 nM against Lanosterol synthase.

For `CC(=O)N(CCO)CCCCOc1ccc2c(-c3ccc(Br)cc3)nsc2c1`, the half-maximal inhibitory concentration (IC50) was 5500 nM in test [1], 800 nM on Cycloartenol synthase, 100000 nM against Lanosterol synthase ERG7 and > 1000 nM against Lanosterol synthase.

With `CN(C/C=C/COc1ccc(C(=O)c2ccc(Br)cc2)cc1)C1CC1`, the IC50 in test [1] is 1500 nM; on Cycloartenol synthase it was 260 nM; against Lanosterol synthase ERG7, 180 nM; in test [2], 200 nM; at Lanosterol synthase, 270 nM.

With `CN([C@H]1CC[C@H](CCCCCN(CCO)CCO)CC1)S(=O)(=O)c1ccc(C(F)(F)F)cc1`, the 50% inhibitory concentration (IC50) in test [1] is 2700 nM; on Cycloartenol synthase, 1500 nM; against Lanosterol synthase ERG7, 1500 nM; in test [2], 400 nM; against Lanosterol synthase, 720 nM.

For the compound `O=C(c1ccc(Cl)cc1)N1CCC(=Cc2ccc(C3=NCCO3)cc2)CC1`, the IC50 in test [1] was > 5000 nM; at Cycloartenol synthase, 2500 nM; against Lanosterol synthase ERG7, 670 nM; in test [2] it was > 5000 nM; on Lanosterol synthase, 1150 nM.

`C=CCN(C)CCCCC[C@H]1CC[C@H](N(C)S(=O)(=O)c2ccc(C(F)(F)F)cc2)CC1`: the IC50 in test [1] was determined as 300 nM; against Cycloartenol synthase it was 440 nM; against Lanosterol synthase ERG7, 300 nM; in test [2], 120 nM; against Lanosterol synthase, 100 nM.

By IC50 is commonly meant the concentration needed to halve the response being measured. A low value points to inhibition by little substance.
